Converted amounts (≈) assume the structure as drawn.

One experiment concerns Bacillus cereus. Briefly: Antibacterial activity against Bacillus cereus ATCC 10987 NRS 248 measured after overnight incubation. The format is functional. In short, it runs like this: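 B. cereus grown overnight in LB broth at 30 °C, diluted 10^6-fold in fresh medium. 2-fold serial broth microdilution in 96-well plates starting at 100 μM, DMSO or water as negative control. Triplicates. MIC is the lowest concentration with no visible turbidity.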

A further experiment concerns Staphylococcus aureus. The experiment in a line: Antibacterial activity against Staphylococcus aureus ATCC 25923 Seattle 1945 measured after overnight incubation. The format is functional. In short, it runs like this:
(§1)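 Strain precultured overnight in LB broth at 37 °C, then diluted 10^6-fold in fresh medium. 2-fold serial broth microdilution in 96-well plates from 100 μM top concentration, DMSO or water negative control. Triplicate wells. MIC taken as the lowest concentration showing no turbidity.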

A further experiment has as its system Pseudomonas aeruginosa. The experiment in a line: Antibacterial activity against Pseudomonas aeruginosa PAO1 ATCC BAA-47 measured after overnight incubation. The experiment is classed as functional. The procedure, abridged: as §1
Experiment [1] deals with Mycobacterium tuberculosis. Briefly: Antibacterial activity against Mycobacterium tuberculosis H37Ra ATCC 25177 measured after 1 week. The experiment is classed as functional. The settings on record: H37Ra ATCC 25177, 168 h. In short, it runs like this: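 M. tuberculosis H37Ra grown two weeks in Middlebrook 7H9, diluted to OD600 0.01; broth microdilution in 96-well plates, compounds given at 2-fold final concentration in first column then serially diluted 2-fold; DMSO or H2O negative control, streptomycin positive control; triplicates; incubated one week at 37 °C.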

For another experiment, the system named is Saccharomyces cerevisiae. The experiment in a line: Antifungal activity against Saccharomyces cerevisiae BY4741 measured after overnight incubation by spectrometric method. The format is functional. The procedure, abridged:
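Yeast grown overnight in YPD at 30 °C. Cell density set by A660, final 10 × 10^5 cells/mL. 2-fold serial dilution in YPD from 100 μM, DMSO negative control, nystatin positive control starting at 25 μM. Triplicates, overnight incubation.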

A further experiment relates to HCT-116. The experiment in a line: Cytotoxicity against human HCT116 cells after 48 hrs by MTT assay. The format is functional, cell-based. The settings on record: HCT-116, 48 h. In short, it runs like this:
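Cells kept in DMEM with 10% FBS and 1% antibiotic-antimycotic at 37 °C, 5% CO2. Seeded at 10,000 cells/well, treated after 24 h with a range of concentrations or DMSO. Viability read by MTT after 48 h.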
On the technique in general: Tetrazolium assays rely on reduction of a dye to a coloured formazan, in cell work by metabolically active cells.

What is called MIC is the lowest concentration found to suppress growth. A word on the IC50: it is the midpoint of a concentration-inhibition curve. Higher therefore signals weaker potency. For `CCC/C=C/C=C/CCc1cccc(O)c1`, the MIC against Bacillus cereus was 22 µg/mL (≈ 102 µM); in the experiment with Staphylococcus aureus, 22 µg/mL (≈ 102 µM); with Pseudomonas aeruginosa, greater than 22 µg/mL; in experiment [1], greater than 22 µg/mL; against Saccharomyces cerevisiae, greater than 22 µg/mL. Further, the IC50 in the experiment with HCT-116 is greater than 100 µM.
In the experiment on Staphylococcus aureus, `O=C(N[C@H](CO)[C@H](O)c1ccc([N+](=O)[O-])cc1)C(Cl)Cl` [CHLORAMPHENICOL] registered an MIC of 4 µg/mL (≈ 12.4 µM).
As for `C#CCCC/C=C/CCCCc1cccc(O)c1`, the MIC is 6.1 µg/mL (≈ 25.2 µM) in the experiment on Bacillus cereus; 6.1 µg/mL (≈ 25.2 µM) in the experiment with Staphylococcus aureus; greater than 24 µg/mL against Pseudomonas aeruginosa; greater than 24 µg/mL in experiment [1]; greater than 24 µg/mL with Saccharomyces cerevisiae. This compound also had a concentration for half-maximal inhibition (IC50) in the experiment on HCT-116 of 71 µM.
For the compound `O=C(O)c1cn(C2CC2)c2cc(N3CCNCC3)c(F)cc2c1=O` [CIPROFLOXACIN], the minimum inhibitory concentration (MIC) with Bacillus cereus turned out to be 0.03 µg/mL (≈ 0.0905 µM).
`CN[C@@H]1[C@H](O[C@H]2[C@H](O[C@H]3[C@H](O)[C@@H](O)[C@H](N=C(N)N)[C@@H](O)[C@@H]3N=C(N)N)O[C@@H](C)[C@]2(O)C=O)O[C@@H](CO)[C@H](O)[C@H]1O` [STREPTOMYCIN]: the values for the MIC (with Pseudomonas aeruginosa; in experiment [1]) were 6.2 µg/mL (≈ 10.7 µM) and 3.1 µg/mL (≈ 5.33 µM), respectively.
NYSTATIN: the lowest concentration to inhibit growth in the experiment with Saccharomyces cerevisiae (MIC) was 23 µg/mL.
Take `CCC/C=C/CCCCc1cccc(O)c1`: the MIC in the experiment with Bacillus cereus is 11 µg/mL (≈ 50.4 µM); with Staphylococcus aureus it was 22 µg/mL (≈ 101 µM); against Pseudomonas aeruginosa, greater than 22 µg/mL; in experiment [1], greater than 22 µg/mL; against Saccharomyces cerevisiae, greater than 22 µg/mL. In the experiment on HCT-116, this compound gave a concentration for half-maximal inhibition (IC50) of 26 µM.

Values taken from ChEMBL document CHEMBL4382253, “Isolation and Characterization of Anaephenes A-C, Alkylphenols from a Filamentous Cyanobacterium ( Hormoscilla sp., Oscillatoriales)” (J Nat Prod, 2018).
